Test results as given in PMC9056317 (RSC Advances, 2020).
Where two headings read alike, the source gives them in different places. Values belong to the compound of their own block, whether it stands above or below them.

Tests used:
[1] = test system: human glioblastoma cell line GBM6; test: GBM6 proliferation MTT assay; format: cell-based; conditions: for anti-proliferative activity in GBM6: 100 μM, MTT 72 hours after treatment; for IC50: Homo sapiens
Procedure, shortened: (§1)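 GBM6 cells (DMEM, 10% FBS, 37 °C, 5% CO2) were plated at 1000 per well and incubated overnight, then the medium was replaced with test compound for 72 h. MTT was added for 4 h at 37 °C, and formazan was dissolved in DMSO. A570 was read with a 630 nm reference. Single-dose screen: n = 3, normalised to control. IC50: 0.78–100 μM, non-linear regression of survival %.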

MDA MB 231 cells = test: MDA MB 231 proliferation MTT assay; format: cell-based; conditions: for anti-proliferative effect in MDA MB 231: 100 μM, data not shown; for IC50: Homo sapiens, MDA-MB-231, 72 h, read-out: IC50 in MDA MB 231
Procedure, shortened: as §1, with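 “MDA MB 231” for “GBM6”, “CO2, split every 3–4 days)” for “CO2)”, “2000” for “1000”, “reference.” for “reference. Single-dose screen: n = 3, normalised to control.”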

[2] = test system: HCMV (Towne-BAC-GFP strain); format: cell-based, human cytomegalovirus; conditions: HFF-1 cells pre-treated with 10 μM compound for 1 hour, HCMV MOI 3.0
Procedure, shortened: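 HFF-1 cells were grown in DMEM with 10% FBS, sodium pyruvate and L-glutamine at 37 °C, 5% CO2. They were pre-treated for 1 h with test compound or DMSO control, then infected with Towne-BAC-GFP HCMV. GFP-positive infected cells were quantified by fluorescence microscopy.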

HFF-1 cells = test: Cytotoxic assessment on HFF cells by trypan blue exclusion assay; format: cell-based, human; conditions: 2× the IC50 concentrations, maintained on cells for 5 days
Procedure, shortened: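 Confluent HFF-1 cells (DMEM, 10% FBS, 37 °C, 5% CO2) were treated with test compound or left untreated, then infected with HCMV (MOI 3.0) or left uninfected. At day 5, cells were trypsinised and mixed 1:1 with 0.4% trypan blue. Percent viable cells was read on an automated cell counter. Three independent experiments, SEM.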

[3] = test system: HCMV (Towne-BAC-GFP) strain; conditions: read-out: reported IC50; reported value used to validate the assay; cited from earlier work
[4] = GBM6, 72 h, read-out: IC 50 in GBM6
[5] = GBM6, read-out: IC50 (highest cytotoxicity)

IC50 [1, 4]: 36.1 µM
Compound: FC1C(c2ccc(Br)cc2)=NOC12CCCCO2 (stereo not drawn) [4l, 3-(4-Bromophenyl)-4-fluoro-1,6-dioxa-2-azaspiro[4.5]dec-2-ene]
anti-proliferative activity in GBM6 [1]: robust anti-proliferative activity
IC50 [1, 5]: 36 to 80 µM
anti-proliferative effect in MDA MB 231 (MDA MB 231 cells): highest anti-proliferative effect
IC50 (MDA MB 231 cells): 68.2 µM

IC50 [1, 4]: 43.2 µM
Compound: O=C1CCC2(ON=C(c3c(Cl)cccc3Cl)C2F)O1 (stereo not drawn) [5f, 3-(2,6-Dichlorophenyl)-4-fluoro-1,6-dioxa-2-azaspiro[4.4]non-2-en-7-one]
anti-proliferative activity in GBM6 [1]: robust anti-proliferative activity
IC50 [1, 5]: 36 to 80 µM
anti-proliferative effect in MDA MB 231 (MDA MB 231 cells): highest anti-proliferative effect
IC50 (MDA MB 231 cells): 79.8 µM

Compound: O=[N+]([O-])c1ccc(C2=NOC3(CCCCO3)C2F)cc1 (stereo not drawn) [4o, 4-Fluoro-3-(4-nitrophenyl)-1,6-dioxa-2-azaspiro[4.5]dec-2-ene]
reduction in GFP levels (mean fluorescence intensity, MFI) [2]: significant reduction in MFI

Compound: FC1C(c2ccccc2)=NOC12CCCCO2 (stereo not drawn) [4i, 4-Fluoro-3-phenyl-1,6-dioxa-2-azaspiro[4.5]dec-2-ene]
reduction in GFP levels (mean fluorescence intensity, MFI) [2]: significant reduction in MFI

Compound: FC1C(c2ccc(C(F)(F)F)cc2)=NOC12CCCCO2 (stereo not drawn) [4n, 4-Fluoro-3-(4-(trifluoromethyl)phenyl)-1,6-dioxa-2-azaspiro[4.5]dec-2-ene]
reduction in GFP levels (mean fluorescence intensity, MFI) [2]: significant reduction in MFI
cytotoxicity on HFF cells (HFF-1 cells): did not show significant cytotoxicity

Compound: FC1C(c2ccc(Cl)cc2)=NOC12CCCO2 (stereo not drawn) [4d, 3-(4-Chlorophenyl)-4-fluoro-1,6-dioxa-2-azaspiro[4.4]non-2-ene]
reduction in GFP levels (mean fluorescence intensity, MFI) [2]: significant reduction in MFI
cytotoxicity on HFF cells (HFF-1 cells): did not show significant cytotoxicity

Compound: O=[N+]([O-])c1ccc(C2=NOC3(CCCO3)C2F)cc1 (stereo not drawn) [4h, 4-Fluoro-3-(4-nitrophenyl)-1,6-dioxa-2-azaspiro[4.4]non-2-ene]
reduction in GFP levels (mean fluorescence intensity, MFI) [2]: significant reduction in MFI

Compound: Nc1nc(O)c2ncn(COC(CO)CO)c2n1 [GCV, ganciclovir]
IC50 [3]: 5.2 µM
